Published values gathered from unrelated publications.
Each line is one published result; the experiments were not run side by side.

SMILES	target or system	test	system	conditions	quantity	result
CCOC(=O)[C@@](C)(O)[C@@H]1C[C@@H](CO[Si](c2ccccc2)(c2ccccc2)C(C)(C)C)O[C@H]1n1cc(F)c(=O)[nH]c1=O	A549	cell growth or viability, MTT		42 h	CC50	236 µM
Cc1ncc2n1-c1ccc(Cl)cc1C(c1ccccc1F)=NC2		metabolic stability	beagle dog, hepatocytes	1 µM, 4 h	compound remaining	3%
CN1CCCCC1Cn1cc(C(=O)c2cc([N+](=O)[O-])ccc2I)c2ccccc21 (racemic)			mouse, plasma	intravenous, 25 mg/kg	C0	6 µg/mL
CCC[C@@](N)(CO)CCc1ccc(OCCCCCC(C)C)cc1			dog, plasma	oral, 2.5 mg/kg	Cmax	69.2 nM
COC(=O)C1CCN(C(=O)c2ccc(NCc3cnc4nc(N)nc(N)c4n3)cc2)CC1	Cytochrome P450 2C19 (CYP2C19, Homo sapiens, UniProt P33261)	enzyme activity, inhibitor, luciferase		10 µM	inhibition	-23.4%
CC(C)C[C@H](NC(=O)[C@@H](NC(=O)/C=C/c1ccccc1F)C(C)C)C(=O)N[C@H](C=O)C[C@@H]1CCCNC1=O	A549	cell growth or viability, MTT		24 h	CC50	> 100 µM
O=C[C@H](C[C@@H]1CCNC1=O)NC(=O)[C@H](CC1CCCCC1)NC(=O)c1cc2ccccc2[nH]1			dog, plasma	intravenous, 8 mg/kg	Cmax	21800 µg/mL
CC(C)C[C@H](NC(=O)[C@@H](NC(=O)c1ccc(Cl)cc1)C(C)C)C(=O)N[C@H](C=O)C[C@@H]1CCCNC1=O	A549	cell growth or viability, MTT		24 h	CC50	> 100 µM
Cl.Cl.O=C(CCN1CCCCC1)c1ccc(-c2ccc(C(=O)CCN3CCCCC3)cc2)cc1			Sprague-Dawley rat, plasma	oral, 50 mg/kg	Tmax	39 min
CC(C)C[C@H](NC(=O)[C@@H](NC(=O)c1ccoc1)C(C)C)C(=O)N[C@H](C=O)C[C@@H]1CCCNC1=O	A549	cell growth or viability, MTT		24 h	CC50	> 100 µM
CC(C)(C)NC(=O)N[C@H](C(=O)N1C[C@H]2[C@@H]([C@H]1C(=O)NC(CC1CCC1)C(=O)C(N)=O)C2(C)C)C(C)(C)C (some centres unmarked)	A549	cell growth or viability, neutral red		48 h	CC50	> 100 µM
